Key:
P2Y purinoceptor 1 [1] = molecular target: T1, P2Y purinoceptor 1 (Homo sapiens, UniProt P47900); test: Agonist activity at P2Y1 receptor expressed in human HEK293 cells; format: functional, cell-based
Pancreas [2] = test: Induction of insulin secretion in isolated rat pancreas; format: functional, tissue-based
Pancreas [3] = test: Induction of insulin secretion in isolated rat pancreas relative to basal level; format: functional
[4] = Stability in human blood assessed as half life; format: ADME, tissue-based
P2Y purinoceptor 1 [5] = molecular target: T1, P2Y purinoceptor 1; test: Agonist activity at G-protein coupled P2Y1 receptor expressed in human 1321N1 cells assessed as increase in calcium by Fura2 assay; format: functional, cell-based
Summary of the method: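 Cell suspensions loaded with fura-2; [Ca2+]i read by dual-excitation spectrofluorometry at 37 °C in 10 mM HEPES-buffered saline pH 7.4 with 1 mM CaCl2 and 1 mM MgCl2. EC50 from maximal [Ca2+]i rise across concentrations; three experiments on separate days.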

Rattus norvegicus [6] = test: Antihyperglycemic activity against Han Wistar rat assessed as blood glucose level at […], iv after 45 mins by OGTT; format: functional
Rattus norvegicus [7] = test: Antihyperglycemic activity against Han Wistar rat assessed as increase in insulin level at […], iv after 5 mins relative to basal level; format: functional
[8] = Stability after 3 hrs in presence of alkaline phosphatase; format: ADME; settings: isolated protein
Summary of the method: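 4 mM nucleotide with calf intestine alkaline phosphatase (12.5 units) in 0.1 M Tris-HCl, 0.1 M MgCl2, final pH 9.8, at 37 °C for 3 h. Stopped at 80 °C for 15 min, then weak anion-exchange cleanup and freeze-drying. Residual analogue quantified by change in reverse-phase HPLC peak integration over time.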

Pancreas [9] = test: Increase in insulin secretion in isolated rat pancreas relative to ATP; format: functional
[10] = Stability in human serum assessed as half life of hydrolysis; format: ADME, cell-free
Rattus norvegicus [11] = test: Antihyperglycemic activity against Han Wistar rat assessed as blood glucose level at […], iv after 150 mins by OGTT; format: functional
[12] = Stability in human whole blood assessed as half life; format: ADME, tissue-based
Rattus norvegicus [13] = test: Antihyperglycemic activity against Han Wistar rat assessed as blood glucose level at 1 mg/kg, po after 45 mins by OGTT; format: functional
Summary of the method: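 Overnight-fasted male Wistar Han rats, 10-11 weeks old, jugular-cannulated, 5 per group. Glibenclamide 1 mg/kg given orally at t = -30 min, then oral glucose 2 g/kg (3 mL/kg) at t = 0. Tail vein blood glucose read by glucometer over time, compared with saline-treated controls.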

T1 sequence (P47900 whole entry): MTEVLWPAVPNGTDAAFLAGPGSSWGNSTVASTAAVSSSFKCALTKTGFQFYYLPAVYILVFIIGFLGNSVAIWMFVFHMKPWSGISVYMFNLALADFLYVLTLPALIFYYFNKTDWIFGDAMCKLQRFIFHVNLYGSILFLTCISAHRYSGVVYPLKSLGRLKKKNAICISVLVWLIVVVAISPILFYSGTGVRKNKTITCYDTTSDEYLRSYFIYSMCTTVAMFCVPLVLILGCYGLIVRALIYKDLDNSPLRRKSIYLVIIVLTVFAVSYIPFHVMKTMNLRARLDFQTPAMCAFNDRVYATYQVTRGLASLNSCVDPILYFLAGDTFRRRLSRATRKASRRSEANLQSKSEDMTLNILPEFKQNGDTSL

[BH3-]P(=O)(OC[C@H]1O[C@@H](n2cnc3c(N)nc(SC)nc32)[C@H](O)[C@H]1O)OP(=O)([O-])OP(=O)([O-])[O-].[Na+].[Na+].[Na+].[Na+] (stereo not given in full)
EC50 (P2Y purinoceptor 1 [1]): 0.0026 µM | EC50 (Pancreas [2]): 0.028 µM | fold change (FC) (Pancreas [3]): 9

Nc1nc2c(ncn2[C@@H]2O[C@H](COP(=O)(O)OP(=O)(O)OP(=O)(O)OP(=O)(O)OC[C@H]3O[C@@H](n4cnc5c(=O)[nH]c(N)nc54)[C@H](O)[C@@H]3O)[C@@H](O)[C@H]2O)c(=O)[nH]1
half-life [4]: 5 min

CSc1nc(N)c2ncn([C@@H]3O[C@H](COP(=O)([O-])CP(=O)([O-])OP(=O)([O-])OP(=O)([O-])OC[C@H]4O[C@@H](n5cnc6c(N)nc(SC)nc65)[C@H](O)[C@@H]4O)[C@@H](O)[C@H]3O)c2n1.[Na+].[Na+].[Na+].[Na+]
EC50 (P2Y purinoceptor 1 [5]; read-out: EC50): 0.42 µM | Activity (Rattus norvegicus [6]): 100 mg/dL | FC (Rattus norvegicus [7]): 4 | Stability [8]: Stable

CSc1nc(N)c2ncn([C@@H]3O[C@H](COP(=O)([O-])OP(=O)([O-])CP(=O)([O-])OP(=O)([O-])OC[C@H]4O[C@@H](n5cnc6c(N)nc(SC)nc65)[C@H](O)[C@@H]4O)[C@@H](O)[C@H]3O)c2n1.[Na+].[Na+].[Na+].[Na+]
EC50 (P2Y purinoceptor 1 [5]; read-out: EC50): 0.46 µM | Stability [8]: Stable

CSc1nc(N)c2ncn([C@@H]3O[C@H](COP(=O)([O-])CP(=O)([O-])OP(=O)([O-])OC[C@H]4O[C@@H](n5cnc6c(N)nc(SC)nc65)[C@H](O)[C@@H]4O)[C@@H](O)[C@H]3O)c2n1.[Na+].[Na+].[Na+]
EC50 (P2Y purinoceptor 1 [5]; 1321-n1): Not Active | Stability [8]: Stable

Nc1ncnc2c1ncn2[C@H]1O[C@@H](COP(=O)(O)OP(=O)(O)OP(=O)(O)OC[C@@H]2O[C@H](n3cnc4c(N)ncnc43)[C@@H](O)[C@H]2O)[C@H](O)[C@@H]1O
EC50 (P2Y purinoceptor 1 [5]; read-out: EC50): 0.011 µM

CCCCCCSc1nc(N)c2ncn([C@H]3O[C@@H](COP(O)(=S)OP(=O)(O)OP(=O)(O)O)[C@H](O)[C@@H]3O)c2n1 (stereo not given in full)
fold change (FC) (Pancreas [9]): 100

CSc1nc(N)c2ncn([C@@H]3O[C@H](COP(=O)(O)OP(=O)(O)O)[C@@H](O)[C@H]3O)c2n1 (single isomer, unassigned)
half-life [10]: 726 min

CSc1nc(N)c2ncn([C@@H]3O[C@H](COP(=O)(O)OP(=O)(O)CP(=O)(O)O)[C@@H](O)[C@H]3O)c2n1 (single isomer, unassigned)
EC50 (P2Y purinoceptor 1 [5]; read-out: EC50): 0.08 µM | Activity (Rattus norvegicus [11]): 85 mg/dL

Nc1ncnc2c1ncn2[C@@H]1O[C@H](COP(=O)(O)OP(=O)(O)O)[C@@H](O)[C@H]1O [ADENOSINE DIPHOSPHATE]
EC50 (P2Y purinoceptor 1 [5]; read-out: EC50): 0.014 µM

Nc1ncnc2c1ncn2[C@@H]1O[C@H](COP(=O)(O)OP(=O)(O)OP(=O)(O)OP(=O)(O)OC[C@H]2O[C@@H](n3cnc4c(N)ncnc43)[C@H](O)[C@@H]2O)[C@@H](O)[C@H]1O [DIADENOSINE TETRAPHOSPHATE]
half-life [12]: 2 min

COc1ccc(Cl)cc1C(=O)NCCc1ccc(S(=O)(=O)NC(=O)NC2CCCCC2)cc1 [GLYBURIDE]
Activity (Rattus norvegicus [13]): 63 mg/dL
